19 compounds from ChEMBL document CHEMBL1140210, “In pursuit of natural product leads: synthesis and biological evaluation of 2-[3-hydroxy-2-[(3-hydroxypyridine-2-carbonyl)amino]phenyl]benzoxazole-4-carboxylic acid (A-33853) and its analogues: discovery of N-(2-benzoxazol-2-ylphenyl)benzamides as novel antileishmanial chemotypes” (J Med Chem, 2008) can be followed below.

Data set [1] relates to Leishmania donovani. Kind of data set: Antileishmanial activity against Leishmania donovani MHOM/ET/67/L82. The format is functional, organism-based. Summed up: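 Tested on axenic amastigote cultures of L. donovani strain MHOM/ET/67/L82. Activity is reported as IC50.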
The test system of data set [2] is Leishmania donovani. Nature of the data set: Antileishmanial activity against Leishmania donovani MHOM/ET/67/L82 at 0.8 ug/mL. The format is functional.
Another data set deals with Trypanosoma cruzi. Nature of the data set: Antitrypanosomal activity against Trypanosoma cruzi Tulahuen C2C4 at 4.8 ug/mL. The class given is functional.
A short description of data set [3]: Selectivity index, ratio of IC50 for rat L6 cells to IC50 for Leishmania donovani MHOM/ET/67/L82. As to conditions: read-out: Ratio IC50. The format is toxicity, cell-based.
Data set [4] concerns Leishmania donovani. Kind of data set: Antileishmanial activity against Leishmania donovani MHOM/ET/67/L82 at 4.8 ug/mL. The format is functional.
The subject of the next data set is L6. Kind of data set: Cytotoxicity against rat L6 cells. The class given is cell-based. As to conditions: for IC50: Rattus norvegicus, L6; for Activity: rat, l6.
Another data set concerns Plasmodium falciparum. Kind of data set: Antimalarial activity against chloroquine and pyrimethamine-resistant Plasmodium falciparum K1 at 4.8 ug/mL. The format is functional.
The subject of data set [5] is Leishmania donovani. Nature of the data set: Antiparasitic activity against Leishmania donovani amastigote in mouse peritoneal macrophages assessed as reduction of parasite burden at 10 ug/mL after 96 hrs. The format is functional, organism-based.

Active and inactive are the calls of the source. No cut-off for these calls is given here.

By IC50 is commonly meant the concentration at which inhibition is half-maximal. A word on the inhibition: it is how much of the control response was suppressed. Read a high inhibition as strong suppression. For the compound `O=C(Nc1c(O)cccc1-c1nc2c(C(=O)O)cccc2o1)c1ncccc1O`, the IC50 worked out at 0.08 µM with Leishmania donovani [1] and 14.2 µM in the data set with L6. In the data set with Leishmania donovani [2], this compound had an inhibition at 0.8 µg/mL of 100%. Besides, the inhibition at 4.8 µg/mL was determined as 96% with Trypanosoma cruzi, 100% in the data set on Leishmania donovani [4] and 97% in the data set with Plasmodium falciparum. Further, the selectivity ratio in data set [3] is 185.
Regarding `O=C(Nc1c(O)cccc1-c1nc2c(C(=O)O)cccc2o1)c1cc(-c2ccccc2)nc2ccccc12`, the 50% inhibitory concentration (IC50) in the data set with Leishmania donovani [1] was 1.17 µM; with L6, 108 µM. For the same compound, in data set [3], the selectivity ratio is 92.
For `O=C(Nc1c(O)cccc1-c1nc2c(C(=O)O)cccc2o1)c1cc(O)c(O)c(O)c1`, the inhibition at 0.8 µg/mL with Leishmania donovani [2] was < 30%. Besides, the Activity result in the data set with L6 is on record as “Not Traceable”.
In the case of `COc1cccc(-c2nc3c(C(=O)O)cccc3o2)c1NC(=O)c1cc2ccccc2[nH]1`, the results for the concentration for half-maximal inhibition (IC50) with Leishmania donovani [1] and in the data set with L6 were 3.07 µM and 211 µM, respectively. Moreover, the selectivity ratio in data set [3] turned out to be 69.
With `O=C(Nc1c(O)cccc1-c1nc2c(C(=O)O)cccc2o1)c1ccccn1`, the half-maximal inhibitory concentration (IC50) stood at 0.31 µM in the data set on Leishmania donovani [1] and 30.6 µM in the data set with L6. For the same compound, the outcome in the data set with Leishmania donovani [5] was inactive. Moreover, in data set [3], the selectivity ratio was determined as 99.
Regarding `O=C(Nc1c(O)cccc1-c1nc2c(C(=O)O)cccc2o1)c1cccc(Cl)c1`, the half-maximal inhibitory concentration (IC50) is 1.93 µM in the data set with Leishmania donovani [1] and 143 µM with L6. In addition, the selectivity ratio in data set [3] was found to be 74.
For the compound `O=C(Nc1c(O)cccc1-c1nc2c(C(=O)O)cccc2o1)c1ccc(F)c(F)c1F`, the IC50 turned out to be 1.9 µM in the data set with Leishmania donovani [1] and 210 µM in the data set with L6. Further, the selectivity ratio in data set [3] came to 111.
Turning to `O=C(Nc1c(O)cccc1-c1nc2c(C(=O)O)cccc2o1)c1cnccn1`, the IC50 turned out to be 0.51 µM with Leishmania donovani [1] and 94.4 µM with L6. In addition, the outcome in the data set with Leishmania donovani [5] was inactive. Further, in data set [3], the selectivity ratio is 185.
In the case of `O=C(Nc1c(O)cccc1-c1nc2c(C(=O)O)cccc2o1)c1cccnc1`, the concentration for half-maximal inhibition (IC50) in the data set on Leishmania donovani [1] came to 4.36 µM; in the data set on L6 it was 240 µM. In addition, in data set [3], the selectivity ratio was determined as 55.
Taken in the same sequence, the figures for `O=C(Nc1c(O)cccc1-c1nc2c(C(=O)O)cccc2o1)c1ccccc1` were 1.73 µM, > 240 µM and > 138.
For the compound `O=C(Nc1c(O)cccc1-c1nc2c(C(=O)O)cccc2o1)c1cccnc1Cl`, the inhibition at 0.8 µg/mL in the data set on Leishmania donovani [2] is < 30%. Further, in the data set with L6, the Activity result is listed as “Not Traceable”.
As for `O=C(Nc1ccccc1-c1nc2c(C(=O)O)cccc2o1)c1ccccc1`, the IC50 amounted to 0.96 µM in the data set on Leishmania donovani [1] and 114 µM in the data set on L6. Further, the result in the data set on Leishmania donovani [5] was inactive. In data set [3], the selectivity ratio amounted to 118.
As for `CCCCCCCCCCCCCCCCOP(=O)([O-])OCC[N+](C)(C)C` [MILTEFOSINE], the selectivity ratio in data set [3] was found to be 565. The same compound yielded an IC50 in the data set on L6 of 147 µM.
In the case of `O=C(Nc1c(O)cccc1-c1nc2c(C(=O)O)cccc2o1)c1cc2ccccc2[nH]1`, the IC50 with Leishmania donovani [1] stood at 0.68 µM; in the data set with L6, 212 µM. In the data set with Leishmania donovani [5], the result was inactive. In addition, the selectivity ratio in data set [3] is 312.
For the compound `O=C(Nc1c(O)cccc1-c1nc2c(C(=O)O)cccc2o1)c1cc(-c2ccccc2)on1`, the 50% inhibitory concentration (IC50) in the data set on Leishmania donovani [1] was 0.93 µM; in the data set with L6, 141 µM. Moreover, the outcome in the data set on Leishmania donovani [5] was inactive. For the same compound, the selectivity ratio in data set [3] was determined as 152.
In the case of `O=C(Nc1c(O)cccc1-c1nc2c(C(=O)O)cccc2o1)c1ncccc1F`, the 50% inhibitory concentration (IC50) came out at 0.52 µM in the data set on Leishmania donovani [1] and 204 µM in the data set on L6. The result in the data set on Leishmania donovani [5] was inactive. Further, the selectivity ratio in data set [3] came to 392.
Take `O=C(Nc1c(O)cccc1-c1nc2c(C(=O)O)cccc2o1)c1ccccc1O`: the half-maximal inhibitory concentration (IC50) in the data set on Leishmania donovani [1] worked out at 0.85 µM; with L6, 85.1 µM. The outcome with Leishmania donovani [5] was inactive. Also, the selectivity ratio in data set [3] was found to be 100.
Take `COc1cccc(-c2nc3c(C(=O)O)cccc3o2)c1NC(=O)c1cccnc1Cl`: the inhibition at 0.8 µg/mL in the data set on Leishmania donovani [2] was < 30%. The Activity entry in the data set with L6 is listed as “Not Traceable”.
For `Cc1cc(C(=O)Nc2c(O)cccc2-c2nc3c(C(=O)O)cccc3o2)no1`, the inhibition at 0.8 µg/mL in the data set with Leishmania donovani [2] was < 30%. The Activity result with L6 was “Not Traceable”.
